STAT3 activator: increases IL-6 driven STAT3 reporter signal; 0.91% of 190,000 active; U3A cells, IL-6 STAT3-luciferase reporter, luminescence; 100% = signal with IL-6 EC80 alone; activation (% of control), % at 5.6 µM;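 active means activation above the screen-wide mean of compound activation plus 3 SD, cut at about 130% in these data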
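system = STAT3-luciferase reporter U3A cells | reagent = IL-6 stimulus at 33 ng/mL final | timing = 1 h compound pre-exposure, 6 h IL-6 stimulation, 37 °C | measured by = luminescence | evaluation = % activation versus median of IL-6-stimulated wells | control set = IL-6-only wells as 100% reference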
PPC-1+TRAIL kill: PPC-1 cancer cell killing with TRAIL present; PPC-1 cells + TRAIL, ATPLite viability luminescence; cell killing (% activity), % at 4 µM or 5 µM; 0.41% of 220,000 active;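 active means cell killing above 50% in the first pass at 4 µM, then a duplicate retest at 5 µM averaging 50% or more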
STAT1 blocker: inhibitors of IFN-gamma induced STAT1 signaling | NIH 3T3 STAT1-luciferase reporter, luminescence | inhibition, % at 5.5 µM | 0.35% of 200,000 active;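 active means inhibition above a set limit, the mean inhibition across all tested compounds plus 3 SD, cut at about 34% in these data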
STAT3 inh: inhibitors of IL-6 induced STAT3 signaling; U3A cells, IL-6 STAT3-luciferase reporter, luminescence; host cell line lacks STAT1; inhibition, % at 5.5 µM; 0.89% of 190,000 active;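 active means inhibition above the mean inhibition across all screened compounds plus 3 SD, cut at about 44% in these data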
TRAIL sens C8: caspase-8 TRAIL sensitization; NB7+C8 cells + TRAIL, ATPlite viability luminescence; inhibition (viability loss, TRAIL sensitization), % at 10 µM; 1% of 360,000 active; AID 624354;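 active means compounds causing at least 50% loss of cell viability in the single-dose screen, relative to plate controls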
Each line names hits and unclear results; the compound was inactive in the other large screens; ! = not active in a repeat. Shown are actives, neighbours in structure and some others; about 1.8% of the full set was active somewhere.

Cc1ccc(S(=O)(=O)CCC(=O)OCc2nnc(-c3ccccc3Br)o2)cc1	none (no result: STAT3 activator, PPC-1+TRAIL kill, STAT1 blocker, STAT3 inh)
CCOC(=O)c1c(NC(=O)COc2ccccc2OCC)sc2c1CC(C)(C)NC2(C)C	TRAIL sens C8 91.4 (no result: STAT3 activator, PPC-1+TRAIL kill, STAT1 blocker, STAT3 inh)
Cc1ccccc1-c1cc(C(=O)NCc2cccc(Br)c2)n(CC2CC(c3cccnc3)=NO2)n1 (stereo not given)	none (no result: STAT3 activator, PPC-1+TRAIL kill, STAT1 blocker, STAT3 inh)
O=C(O)c1cccc(-c2noc(-c3cccc(Cl)c3)n2)c1	TRAIL sens C8 62.1 (no result: STAT3 activator, PPC-1+TRAIL kill, STAT1 blocker, STAT3 inh)
COn1c(SC2CCCCC2)nc2ccccc2c1=O	TRAIL sens C8 67.1
CCCCn1c(SCC(=O)Nc2nnc(CC)s2)nc2c1c(=O)n(C)c(=O)n2C	TRAIL sens C8 64.3
CCC(=O)NC(c1ccc(C)cc1)c1cc([N+](=O)[O-])c2cccnc2c1O (stereo not given)	TRAIL sens C8 53.6
COCC1CCN(C(=O)c2cc(COc3ccc(-n4cncn4)cc3)on2)CC1	none (no result: STAT3 activator, PPC-1+TRAIL kill, STAT1 blocker, STAT3 inh)
COn1c(SCc2ccc(C)cc2C)nc2ccccc2c1=O	TRAIL sens C8 57.5
Cc1cccc(CC(=O)Nc2cc(C)c3c(=O)oc4ccccc4c3n2)c1	TRAIL sens C8 52.1
CCn1cc(C(=O)N2CCc3ccccc32)c(=O)c2cc(S(=O)(=O)N(C)C3CCCCC3)ccc21	none
O=S(=O)(Nc1ccc(N=Nc2ccc(O)c3ccccc23)cc1)c1ccccc1	none
COc1ccc(NC(=S)Nc2cccc3cnccc23)cc1	PPC-1+TRAIL kill 56.9
CC12C=CC(=O)C=C1CCC1C2C(O)CC2(C)C1CCC2(O)C(=O)CO (stereo not given)	none (no result: STAT3 activator, PPC-1+TRAIL kill, STAT1 blocker, STAT3 inh)
COc1ccc(Cc2nnc(N/N=C/c3ccc(O)cc3O)[nH]c2=O)cc1OC	TRAIL sens C8 50.9
COc1ccc(C2C3=C(COC3=O)Oc3cc4c(cc32)OCO4)cc1OC (stereo not given)	none (no result: STAT3 activator, PPC-1+TRAIL kill, STAT1 blocker, STAT3 inh)
CC1(C)Cc2c(sc(NC(=O)COc3cccc4ccccc34)c2C#N)C(C)(C)N1	TRAIL sens C8 84.9 (no result: STAT3 activator, STAT1 blocker, STAT3 inh)
COc1ccc2c(c1)C1=NN(/C(C)=C\C(C)=O)C(c3ccccc3)C1CC2 (stereo not given)	STAT3 activator 133.9
CC(C)c1ccc2c(c1)C(c1ccc(N3CCOCC3)cc1)=NNC(c1cccs1)=N2	none
COc1cc(OC)cc(C2=Cc3ccc(OC)cc3C(CC(C)=O)N2c2ccc(-c3cccs3)cc2)c1 (stereo not given)	none (no result: STAT3 activator, PPC-1+TRAIL kill, STAT1 blocker, STAT3 inh)
CC(C)c1ccc(OCc2nc(-c3ccccn3)no2)c(Br)c1	none
O=C(c1ccc(Cl)cc1)c1ccc(Oc2cc(NN3CCCCC3)c([N+](=O)[O-])cc2[N+](=O)[O-])cc1	none (no result: STAT3 activator, PPC-1+TRAIL kill, STAT1 blocker, STAT3 inh)
COc1cccc(C(=O)Nc2nnc(SCC(=O)Nc3ccc(NC(C)=O)cc3)s2)c1	TRAIL sens C8 67.7 (no result: STAT3 activator, PPC-1+TRAIL kill, STAT1 blocker, STAT3 inh)
CCc1ccc(/C=N/NC(=O)c2cc(-c3ccncc3)nc3ccccc23)s1	none
Cc1ccc(CSc2nnc(-c3cccnc3)o2)cc1	TRAIL sens C8 54.1
COn1c(SC(C)C)nc2ccccc2c1=O	none
CSc1ccc(C2c3[nH]c4ccccc4c3CCN2C(=O)c2cc(C)n(C)n2)cc1 (stereo not given)	STAT3 activator 148.0 (no result: TRAIL sens C8)
O=C(/C=C1\C(=O)Nc2ccccc21)/C=C1\C(=O)Nc2ccccc21	none (no result: STAT3 activator, STAT1 blocker, STAT3 inh)
O=C(Nc1ccc2c(c1)OCO2)c1cccs1	none
CCOC(=O)[C@]12CCC=C1N(Cc1ccc3c(c1)OCO3)C(=O)[C@H](CC(=O)NCCc1ccccc1OC)C2	none (no result: STAT3 activator, PPC-1+TRAIL kill, STAT1 blocker, STAT3 inh)
CCC1CCCCN1CCCNC(=O)c1ccc(CS(=O)(=O)c2ccccc2C)o1 (stereo not given)	none (no result: STAT3 activator, PPC-1+TRAIL kill, STAT1 blocker, STAT3 inh)
CCN1CCN(Cc2ccc(NC(=O)c3cc(NC(=O)c4cnnc5ccccc45)cc(OC)c3)cc2C(F)(F)F)CC1	TRAIL sens C8 55.8! (no result: STAT3 activator, STAT1 blocker, STAT3 inh)
CCOC(=O)c1[nH]c2ccccc2c1NC(=O)C(CC)CC	none
CC(C)c1nnc(NC(=O)c2nc(S(=O)(=O)Cc3ccccc3)ncc2Cl)s1	TRAIL sens C8 94.2 (no result: STAT3 activator, PPC-1+TRAIL kill, STAT1 blocker, STAT3 inh)
CCOC(=O)c1cnc2c(Cl)c(Cl)ccc2c1N1CCN(C)CC1	TRAIL sens C8 58.7
O=c1[nH]c2ccccc2cc1CN(CC1CCCO1)S(=O)(=O)c1ccccc1 (stereo not given)	none (no result: STAT3 activator, PPC-1+TRAIL kill, STAT1 blocker, STAT3 inh)
Cc1ccc(C)c(NC(=O)CSc2nnc(NC(=O)C3CC3)s2)c1	none (no result: STAT3 activator, PPC-1+TRAIL kill, STAT1 blocker, STAT3 inh)
CC1=C(C(=O)N2CCOCC2)CC(CC(=O)NC2CC2)C(=O)N1Cc1ccc(F)cc1 (stereo not given)	none (no result: STAT3 activator, PPC-1+TRAIL kill, STAT1 blocker, STAT3 inh)
COc1ccc(C(=O)Nc2ccc(S(=O)(=O)Nc3nccc(C)n3)cc2)cc1[N+](=O)[O-]	none (no result: STAT3 activator, PPC-1+TRAIL kill, STAT1 blocker, STAT3 inh)
COc1ccc(-c2cc(=O)c3c(O)c(OC)c(OC)c(OC)c3o2)cc1	none (no result: STAT3 activator, PPC-1+TRAIL kill, STAT1 blocker, STAT3 inh)
CCN1CCN(Cc2ccc(NC(=O)c3ccc(C)c(NC(=O)c4cncc(-c5cccs5)c4)c3)cc2C(F)(F)F)CC1	TRAIL sens C8 69.7 (no result: STAT3 activator, PPC-1+TRAIL kill, STAT1 blocker, STAT3 inh)
CCCNC(=O)C1(C)CCN(C(=O)COc2ccc(Cl)cc2Cl)C1 (stereo not given)	none (no result: STAT3 activator, PPC-1+TRAIL kill, STAT1 blocker, STAT3 inh)
CCN1CCN(Cc2ccc(NC(=O)c3cc(NC(=O)c4nccnc4N)cc(OC)c3)cc2C(F)(F)F)CC1	none (no result: STAT3 activator, STAT1 blocker, STAT3 inh)
COC(=O)c1c(NC(=O)c2ccc(OC(C)C)cc2)sc2c1CC(C)(C)NC2(C)C	TRAIL sens C8 72.2 (no result: STAT3 activator, STAT3 inh)
Nc1ccc2oc(-c3ccc4nc[nH]c4c3)nc2c1	TRAIL sens C8 57.2
C=C1C(=O)OC2C=C(CO)C3OC3C3OC3(C)CC(OC(=O)/C(=C/C)COC(C)=O)C12 (stereo not given)	TRAIL sens C8 63.4 (no result: STAT3 activator, PPC-1+TRAIL kill, STAT1 blocker, STAT3 inh)
CC(C)(C)C(=O)CNS(=O)(=O)c1ccc(S(=O)(=O)NC2CC2)cc1	none (no result: STAT3 activator, PPC-1+TRAIL kill, STAT1 blocker, STAT3 inh)
COc1ccc(C2=NS(=O)(=O)N(C)C(C(=O)N(C)Cc3ccccc3)=C2)cc1OC	none (no result: STAT3 activator, PPC-1+TRAIL kill, STAT1 blocker, STAT3 inh)
COC1=C(C)C(=O)C2=C(C1=O)C1C3CC4=C(C(=O)C(OC)=C(C)C4=O)C(CNC(=O)C(C)=O)N3C(C#N)C(C2)N1C (stereo not given)	TRAIL sens C8 85.7 (no result: STAT3 activator, PPC-1+TRAIL kill, STAT1 blocker, STAT3 inh)
O=[N+]([O-])c1ccc(N=Nc2ccc(O)c3ccccc23)cc1	TRAIL sens C8 62.6 (no result: STAT3 activator, PPC-1+TRAIL kill, STAT1 blocker, STAT3 inh)

Source: PubChem
